Reference: ChEMBL document CHEMBL5335820, “Novel quinolinepiperazinyl-aryltetrazoles targeting the blood stage of Plasmodium falciparum” (RSC Med Chem, 2024)
Activity calls are given as the source filed them. The calls are words filed in the database; no cut-off is given here.

What was measured:
Plasmodium falciparum [1] = experiment: Antiplasmodial activity against chloroquine resistant Plasmodium falciparum INDO infected in human erythrocytes assessed as inhibition of parasite growth incubated for 72 hrs by SYBR green I staining based fluorescence plate reader analysis; format: functional, organism-based; details: Erythrocyte
How it was run: (§1)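 Pf3D7 or PfINDO was cultured in O+ human erythrocytes at 37 °C under 5% O2/5% CO2/90% N2 and ring-synchronised with 5% sorbitol. Cultures were exposed to 0–100 μM in triplicate for 72 h, with final DMSO 0.4%. After SYBR Green I lysis buffer (1 h, dark, 37 °C), fluorescence was read at 485/530 nm. Chloroquine-well counts were subtracted as background, and IC50 was obtained by non-linear regression.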

Plasmodium falciparum [2] = experiment: Antiplasmodial activity against chloroquine sensitive Plasmodium falciparum 3D7 infected in human erythrocytes assessed as inhibition of parasite growth incubated for 72 hrs by SYBR green I staining based fluorescence plate reader analysis; format: functional, organism-based; details: 3D7, Erythrocyte; how it was run: as §1
[3] = Cytotoxicity against human HEK293 cells assessed as reduction in cell viability incubated for 24 hrs by MTT assay; format: toxicity, cell-based
[4] = Selectivity index, ratio of CC50 for human HEK293 cells to IC50 of chloroquine resistant Plasmodium falciparum INDO infected in human erythrocytes; format: toxicity, cell-based; details: read-out: Ratio CC50/IC50
How it was run: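 Selectivity index = CC50 / PfINDO IC50. CC50 came from MTT assays: 10^4 HEK293 or HUH7 cells per well, seeded overnight and exposed to 0–100 μM for 24 h, then MTT for 4 h at 37 °C with formazan dissolved in DMSO and read at A570. Controls were 0.8% DMSO (full growth) and 10% DMSO (zero growth).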

Plasmodium falciparum [5] = experiment: Antimalarial activity against chloroquine resistant late schizont Plasmodium falciparum INDO infected in human erythrocytes assessed as inhibition of parasite growth incubated for 12 hrs; format: functional, organism-based; details: Erythrocyte
How it was run: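 PfINDO cultures were staged at 0–6 h (rings), 18–22 h (trophozoites), 30–34 h (early schizonts) and 40–44 h (late schizonts) post-invasion. Each was exposed to varying concentrations for 12 h, washed free of compound by centrifugation, and grown 48 h in drug-free medium. IC50 came from growth curves, with untreated culture as 100% and chloroquine-treated culture as 0% growth.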

Plasmodium falciparum [6] = experiment: Antiplasmodial activity against chloroquine resistant ring stage Plasmodium falciparum INDO infected in human erythrocytes assessed as reduction in parasitemia at 1.79 uM incubated for 12 hrs by time-kill kinetics based FACS analysis relative to control; format: functional, Erythrocyte; design: scale not given: the % may be the effect or the level left
How it was run: (§2)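 PfINDO rings were exposed to 2.25 or 1.79 μM, with compound washed out by centrifugation at 12, 24, 36, 48 or 57 h. Cultures were then grown drug-free to a total of 96 h. Parasitemia at the end of the second cycle was counted by FACS on 10^5 cells.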

Plasmodium falciparum [7] = experiment: Antiplasmodial activity against chloroquine resistant schizont stage Plasmodium falciparum INDO infected in human erythrocytes assessed as decrease in parasitemia at 4.30 uM incubated for 4 hrs by time-kill kinetics based FACS analysis; format: functional, organism-based; details: Erythrocyte, dose 4.3 µM
How it was run: (§3)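 PfINDO early schizonts (32–36 h post-invasion) and late schizonts (42–45 h post-invasion) were exposed to 5.62 or 4.30 μM for up to 16 h, washed at 4 h intervals, then cultured drug-free to a total of 96 h. Parasitemia was counted by FACS on 10^5 cells at the end of the second cycle; schizont rupture was checked microscopically.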

Plasmodium falciparum [8] = experiment: Antiplasmodial activity against chloroquine resistant early ring stage Plasmodium falciparum INDO infected in human erythrocytes assessed as reduction in parasite growth at 10 times IC50 concentration preincubated for 6 hrs followed by media replacement without compound for 66 hrs and measured after 72 hrs by Giemsa-staining based analysis; format: functional, organism-based; details: Erythrocyte
How it was run: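 Ring-stage survival assay. PfCam3.1R539T or PfINDO rings (0–3 h post-invasion), 1% parasitemia, 2% haematocrit, were exposed to 10× IC50 for 6 h. Compound was removed by three PBS washes, then cultures were grown 66 h in fresh medium. At 72 h, stage progression was assessed on Giemsa smears and revival by SYBR Green I lysis. Triplicate biological samples.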

Plasmodium falciparum [9] = experiment: Additive antiplasmodial activity against multidrug-resistant Plasmodium falciparum Cam3.1R539T infected in human erythrocytes at 8 times IC50 concentration incubated for 72 hrs in presence of artemisinin by SYBR green I staining based fluorescence assay; format: functional, organism-based; details: Erythrocyte
How it was run: (§4)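 P. falciparum Cam3.1R539T in O+ human erythrocytes, 1% parasitemia, 2% haematocrit. 8× IC50 stocks of test compound and standard drug were mixed at molar ratios 4:1, 3:2, 2:3 and 1:4, then serially diluted two-fold. Plates were incubated 72 h at 37 °C and read by SYBR Green I lysis. Controls were 0.4% DMSO (100% growth) and 4 μM chloroquine (0% growth). ΣFIC = FICA + FICB; <1 synergistic, 1.0–2.0 additive, >2.0 antagonistic.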

Plasmodium falciparum [10] = experiment: Antagonistic antiplasmodial activity against multidrug-resistant Plasmodium falciparum Cam3.1R539T infected in human erythrocytes at 8 times IC50 concentration incubated for 72 hrs in presence of mefloquine by SYBR green I staining based fluorescence assay; format: functional, organism-based; details: Erythrocyte; how it was run: as §4
Plasmodium falciparum [11] = experiment: Additive antiplasmodial activity against multidrug-resistant Plasmodium falciparum Cam3.1R539T infected in human erythrocytes at 8 times IC50 concentration incubated for 72 hrs in presence of pyrimethamine by SYBR green I staining based fluorescence assay; format: functional, organism-based; details: Erythrocyte; how it was run: as §4
[12] = Toxicity in mouse assessed as effect on urination at 100 mg/kg, po measured after 45 mins; format: organism-based; details: in vivo, 0.75 h
How it was run: (§5)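 Acute oral toxicity per OECD 423. Mice were fasted 4 h, given a single 100 mg/kg oral dose, and observed for 45 min for signs of acute toxicity, compared with untreated controls.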

[13] = Toxicity in mouse assessed as effect on rate of respiration at 100 mg/kg, po measured after 45 mins; format: organism-based; details: in vivo, 0.75 h; how it was run: as §5
[14] = Toxicity in mouse assessed as changes in skin at 100 mg/kg, po measured after 45 mins; format: organism-based; details: in vivo, 0.75 h; how it was run: as §5
[15] = Toxicity in mouse assessed as drowsiness at 100 mg/kg, po measured after 45 mins; format: organism-based; details: in vivo, 0.75 h; how it was run: as §5
[16] = Toxicity in mouse assessed as death at 100 mg/kg, po measured after 45 mins; format: organism-based; details: in vivo, 0.75 h; how it was run: as §5
Plasmodium falciparum [17] = experiment: Antiplasmodial activity against chloroquine resistant schizont stage Plasmodium falciparum INDO infected in human erythrocytes assessed as prevention of schizont rupture at 4.30 uM incubated for 4 hrs by time-kill kinetics based FACS analysis; format: functional, organism-based; details: Erythrocyte, dose 4.3 µM; how it was run: as §3
Plasmodium falciparum [18] = experiment: Antiplasmodial activity against chloroquine resistant ring stage Plasmodium falciparum INDO infected in human erythrocytes assessed as reduction in parasitemia at 2.25 uM incubated for 12 hrs by time-kill kinetics based FACS analysis relative to control; format: functional, Erythrocyte; design: scale not given: the % may be the effect or the level left; how it was run: as §2
Plasmodium falciparum [19] = experiment: Antiplasmodial activity against chloroquine resistant schizont stage Plasmodium falciparum INDO infected in human erythrocytes assessed as decrease in parasitemia at 5.62 uM incubated for 4 hrs by time-kill kinetics based FACS analysis; format: functional, organism-based; details: Erythrocyte; how it was run: as §3
Plasmodium falciparum [20] = experiment: Antiplasmodial activity against chloroquine resistant segmental schizont stage Plasmodium falciparum INDO infected in human erythrocytes assessed inhibition of rupture at 5.62 uM preincubated with compound for 8 hrs followed by media replacement without compound and measured after 48 hrs by SYBR Green staining based FACS analysis; format: functional, organism-based; details: Erythrocyte
Plasmodium falciparum [21] = experiment: Synergistic antiplasmodial activity against multidrug-resistant Plasmodium falciparum Cam3.1R539T infected in human erythrocytes at 8 times IC50 concentration incubated for 72 hrs in presence of pyrimethamine by SYBR green I staining based fluorescence assay; format: functional, organism-based; details: Erythrocyte; how it was run: as §4
Plasmodium falciparum [22] = experiment: Antiplasmodial activity against chloroquine resistant schizont stage Plasmodium falciparum INDO infected in human erythrocytes assessed as prevention of schizont rupture at 5.62 uM incubated for 4 hrs by time-kill kinetics based FACS analysis; format: functional, organism-based; details: Erythrocyte; how it was run: as §3

| Structure (SMILES) | IC50 (Plasmodium falciparum [1]) | IC50 (Plasmodium falciparum [2]) | CC50 at 24 h [3] | selectivity ratio [4] | IC50 (Plasmodium falciparum [5]) | Activity (Plasmodium falciparum [8]) | Activity (Plasmodium falciparum [9]) | Activity [12] | Activity [13] | Activity [14] | Activity [15] | Activity [16] | further results |
| --- | --- | --- | --- | --- | --- | --- | --- | --- | --- | --- | --- | --- | --- |
| O=C(Cn1nnc(-c2cccc([N+](=O)[O-])c2)n1)N1CCN(c2ccnc3cc(Cl)ccc23)CC1 | 1790 nM | 2230 nM | > 400000 nM | 223 | 7100 nM | inactive | Active | Non-Toxic | Non-Toxic | Non-Toxic | Non-Toxic | Non-Toxic | Activity (Plasmodium falciparum [6]): ~22%; Activity (Plasmodium falciparum [7]): Active; Activity (Plasmodium falciparum [10]): Active; Activity (Plasmodium falciparum [11]): Active; Activity (Plasmodium falciparum [17]): inactive |
| Clc1ccc2c(N3CCN(CCCn4nnc(-c5ccc(Br)cc5)n4)CC3)ccnc2c1 | 2250 nM | 1850 nM | 400000 nM | 178 | 1500 nM | inactive | Active | Non-Toxic | Non-Toxic | Non-Toxic | Non-Toxic | Non-Toxic | Activity (Plasmodium falciparum [18]): ~22%; Activity (Plasmodium falciparum [19]): Active; Activity (Plasmodium falciparum [20]): Active; Activity (Plasmodium falciparum [21]): Active; Activity (Plasmodium falciparum [22]): Active |
